No end group written: not given here.
Tests used:
PKN [1] = target: T1, PKN (Homo sapiens, UniProt Q16512); settings: cited from earlier work; for inhibition of kinase activity of PKN: ref [20]
[2] = test system: interaction between Iα and the catalytic domain of PKN1; settings: ref [24]; cited from earlier work
cellular membranes = settings: ref [28]; cited from earlier work
[3] = test system: androgen receptor-induced tumour cell proliferation; settings: by inhibition of PKN1; ref [7]; cited from earlier work
human PKN1 [4] = target: T2, human PKN1 (Homo sapiens, UniProt Q16512); test: In vitro kinase assay, δpeptide substrate, PKN1 catalytic domain; format: biochemical; settings: for inhibition of peptide kinase activity of PKN1: δpeptide substrate, various peptide concentrations, up to 50 μM, 30 °C, 5 min, pH 7.5, 40 μM ATP, representative of three independent experiments
[5] = test system: catalytic domain of all isoforms of PKNs; settings: ref [24], cited from earlier work
PKA = settings: ref [24]; cited from earlier work
PKCδ = settings: ref [24]; cited from earlier work
rat PKCα = test: Phosphorylation of GST-tagged oligopeptides by PKCα; format: biochemical; settings: GST-fused peptide substrate; 30 °C, 5 min
Outline: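 GST-fused rat PKCα catalytic domain (332–end) was Sf9/baculovirus-expressed and purified. Reactions were stopped in boiled Laemmli buffer, run on 15% SDS/PAGE, and phosphorylation was read by radioactivity imaging.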

rat PKCδ = test: Phosphorylation of GST-tagged oligopeptides by PKCδ; format: biochemical; settings: GST-fused peptide substrate; 30 °C, 5 min
human PKN1 [6] = target: T2, human PKN1; test: Phosphorylation of GST-tagged oligopeptides by PKN1; format: biochemical; settings: GST-fused peptide substrate; 30 °C, 5 min
PKN [7] = target: T1, PKN; test: In vitro kinase assay, PKN; format: biochemical; settings: Supplementary Figure S4
Outline: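 Catalytic domains of human PKN1 (543–end) and PKC isoforms were GST-fused, baculovirus/Sf9-expressed and affinity-purified. 10 ng kinase was incubated 5 min at 30 °C in 20 mM Tris/HCl pH 7.5, 4 mM MgCl2, 40 μM ATP, [γ-32P]ATP, 100 μM δpeptide (PKCδ 137–153, A147S) and BSA or GST, ± peptides. Reactions were read on P81 paper by Cherenkov counting; no-peptide activity = 100%.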

T1 sequence (Q16512 543-942 limits assumed): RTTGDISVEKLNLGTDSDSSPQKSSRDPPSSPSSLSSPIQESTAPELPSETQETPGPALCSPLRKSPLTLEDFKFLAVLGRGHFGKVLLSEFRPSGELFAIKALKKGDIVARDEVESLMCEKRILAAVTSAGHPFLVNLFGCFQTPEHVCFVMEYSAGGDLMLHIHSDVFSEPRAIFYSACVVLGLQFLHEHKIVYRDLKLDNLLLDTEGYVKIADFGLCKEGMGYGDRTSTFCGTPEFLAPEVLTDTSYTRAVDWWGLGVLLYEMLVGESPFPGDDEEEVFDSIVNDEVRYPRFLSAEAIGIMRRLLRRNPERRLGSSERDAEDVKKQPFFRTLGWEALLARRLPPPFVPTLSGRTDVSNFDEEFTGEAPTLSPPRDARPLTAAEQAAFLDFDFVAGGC
T2 sequence (Q16512 543-942 limits assumed): as above

In the case of CCCCC/C=C\C/C=C\C/C=C\C/C=C\CCCC(=O)O [Arachidonic acid, arachidonic acid], the “activation of PKN in vitro” value (PKN [1]; ref [1]) is given as “activated”, the “effect on interaction between Iα and catalytic domain of PKN1” value [2] is given as “directly interfere with the interaction” and the “relief of autoinhibition of wild-type PKN1 by Iα” value [2] is given as “relieve the catalytic activity of wild-type PKN1 from autoinhibition by Iα”.

In the case of CC1CNCCN1S(=O)(=O)c1cccc2cnccc12 (stereo not shown) [H-7], the “inhibition of kinase activity of PKN” value (PKN [1]) is listed as “potently inhibit”.

For O=C(O)CCCc1ccc2ccc3cccc4ccc1c2c34 [Pyrenebutyrate, pyrenebutyrate], the “ability of CPP-fused peptides to translocate across cellular membranes” value (cellular membranes) is listed as “improve the ability of CPP-fused peptides to translocate across cellular membranes”.

In the case of Cn1cc(C2=C(c3cn(CCCSC(=N)N)c4ccccc34)C(=O)NC2=O)c2ccccc21 [Ro318220], the “effect on androgen receptor-induced tumour cell proliferation” value [3] is given as “blocks proliferation”.

In the case of CN(C)CCCn1cc(C2=C(c3c[nH]c4ccccc34)C(=O)NC2=O)c2ccccc21 [bisindolylmaleimide I], the “inhibition of kinase activity of PKN” value (PKN [1]) is given as “potently inhibit”.

With AEVTFRNPVIERIPRLRR the “inhibition of peptide kinase activity of PKN1” value (shortened to “inhibition … of PKN1”) (human PKN1 [4]) was “partially inhibited”.

In the case of “His6-tagged Iα: His-tagged region comprising amino acid residues 455–511 of PKN1”, the “inhibition of PKN kinase activity by His-tagged Iα” value ([5]; direct effects on the catalytic region) is listed as “potently inhibited”, the “inhibition of catalytic domain of all PKN isoforms” value [5] is listed as “inhibited” and the “effect on PKA” value (PKA) is listed as “no inhibitory effect”. The “effect on PKCδ” value (PKCδ) was “no inhibitory effect”.

In the case of KRRKPSFRNP [NS1], the “phosphorylation by PKCα” value (rat PKCα) is reported as “efficiently phosphorylated” and the “phosphorylation by PKCδ” value (rat PKCδ) is reported as “efficiently phosphorylated”.

In the case of LSKVTSKCGS [tau320], the “phosphorylation by PKN1” value (human PKN1 [6]) is reported as “efficiently phosphorylated” and the “phosphorylation by PKCδ” value (rat PKCδ) is reported as “efficiently phosphorylated”.

With NERHEVQLDMEPQGCLV the “inhibition … of PKN1” value (human PKN1 [4]) was “did not inhibit”.

For PRLRRQKKIFSKQQG [PRL], the Ki (human PKN1 [4]) was 700 nM and the “effect on apparent Km for δpeptide” value (human PKN1 [4]; Michaelis–Menten fit, increasing PRL concentrations) was “increased the apparent Km”.

For PRLRRQKKIFSKQQG-NH-CH2CH2-SH [PRL-SH], the “selectivity for PKN over PKC in vitro” value (PKN [7]) was “selective inhibition of PKN”.

For PVIERIPRLRRQKKI, the “inhibition … of PKN1” value (human PKN1 [4]) was “partially inhibited”.

In the case of QKKIFSKQQGKAFQAARQMN, the “inhibition … of PKN1” value (human PKN1 [4]) is reported as “partially inhibited”.

From paper PMC3755880 (The Biochemical journal, 2009)
